High-throughput results deposited in PubChem by Broad Institute.
GASC1 inh = inhibitors of human demethylase GASC-1 KDM4C. Q9H3R0. GST-KDM4C 2-372, H3K9me3 peptide, LANCE TR-FRET. inhibition, % at 12.5 µM. actives 0.15% (n = 96,000). AID 720574;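 active = mean replicate inhibition above about 25%, with at least 55% of replicates also reaching it, limit read from the data, passing the limit was not always enough; inconclusive = only one of those two conditions met; inactive = neither condition met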
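Test system – GST-tagged GASC-1 (JMJD2C) catalytic fragment, aa 2-372 · Medium – HEPES buffer, pH 7.5, plus ascorbate · Reagent – H3K9me3 peptide with Fe(II)/2OG · Compound – one test concentration per compound · Timing – 30 min reaction, 60 min detection, RT · Technique – TR-FRET with Eu antibody and ULight streptavidin, EDTA stop · Read-out basis – inhibition from TR-FRET ratio decrease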
Pf Dd2 inh = inhibitors of Plasmodium falciparum Dd2 growth. P. falciparum Dd2 growth, SYBR Green, 72 h; active compounds read low. activity change, % at 10 µM. actives 2.3% (n = 94,000). AID 1159554; in the data active = activity change below about -80%; inconclusive = no clear call, values can overlap the other calls
IDH1 mut inh = IDH1 R132H (human) inhibition. actives 0.18% (n = 70,000). AID 624101. IDH1 R132H reductase, diaphorase/resazurin fluorescence, 60 min. inhibition, % at 10 µM. O75874; in the data active = inhibition above about 34%; inconclusive = no clear call, values can overlap the other calls; inactive = below about 11%;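 also: 0% = DMSO and 100% = no enzyme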
Target sequence (O75874 whole entry R132H): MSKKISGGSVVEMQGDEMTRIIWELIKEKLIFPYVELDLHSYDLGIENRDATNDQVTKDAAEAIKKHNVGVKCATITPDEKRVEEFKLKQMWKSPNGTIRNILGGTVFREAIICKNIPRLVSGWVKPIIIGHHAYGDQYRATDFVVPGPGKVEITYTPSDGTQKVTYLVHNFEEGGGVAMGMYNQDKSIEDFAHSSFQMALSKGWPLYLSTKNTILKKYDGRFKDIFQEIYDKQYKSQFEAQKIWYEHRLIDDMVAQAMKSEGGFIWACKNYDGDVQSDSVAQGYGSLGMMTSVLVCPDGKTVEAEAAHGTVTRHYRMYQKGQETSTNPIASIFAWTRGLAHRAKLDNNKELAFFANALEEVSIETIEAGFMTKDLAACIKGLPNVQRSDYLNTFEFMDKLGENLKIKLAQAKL
T cruzi growth-1 = blocks T. cruzi growth in NIH3T3 culture | T. cruzi beta-gal in NIH3T3, GalScreen luminescence, 90 h | inhibition, % at 8.34 µM | actives 5.9% (n = 77,000) | AID 624255;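 active = mean inhibition above about 93%, with at least 55% of replicates each passing it, limit read from the data, passing the limit was not always enough; inconclusive = only one of those two conditions holds; inactive = neither condition holds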
T cruzi growth-2 = inhibitors of T. cruzi proliferation | shares compounds with T cruzi growth-1 | actives 72% (n = 5,600) | AID 651739 | inhibition, % at 8.35 µM | T. cruzi beta-gal in NIH3T3, GalScreen luminescence, 90 h;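 active = mean replicate inhibition above about 95% and at least 55% of replicates individually reaching it, limit read from the data; inconclusive = only one of the two criteria is met; inactive = neither criterion is met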
T cruzi growth-3 = inhibitors of T. cruzi proliferation; shares compounds with T cruzi growth-1; T. cruzi beta-gal in NIH3T3, GalScreen luminescence, 90 h; inhibition, % at 2.09 µM; actives 21% (n = 5,600);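 active = mean inhibition above about 95%, with at least 55% of replicates also reaching it, limit read from the data; inconclusive = meets just one of the two conditions; inactive = meets neither condition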;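 also: plate controls were neutral control median for no effect and positive control median for full effect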
NIH3T3 tox = kills mouse NIH/3T3 fibroblasts; shares compounds with T cruzi growth-1; NIH/3T3 viability, CellTiter-Glo ATP luminescence, 90 h; cytotoxicity (signal decrease), % at 8.35 µM; actives 14% (n = 5,600); AID 651742;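 active = mean signal decrease across replicates above about 35% based on untreated-well scatter, with enough replicates individually passing, limit read from the data; inconclusive = no rule stated though some were filed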;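 also: 0% = median of neutral control wells and 100% = median of positive control wells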
NIH3T3 tox 2 = NIH/3T3 (mouse) viability loss; shares compounds with T cruzi growth-1; NIH/3T3 viability, CellTiter-Glo ATP luminescence, 90 h; inhibition, % at 24.9 µM; actives 56% (n = 5,600);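 active = mean loss of cell viability signal at or above a set limit, and enough replicates individually reaching it; inconclusive = meets only the mean limit or only the replicate share; inactive = meets neither condition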;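 also: 0% = median of neutral control wells and 100% = median of positive control wells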
An asterisk follows results filed as active; ? = inconclusive; . = no result shown. This is a sample that favours compounds with a hit; in the whole collection about 5.8% have one here.

SMILES	GASC1 inh	Pf Dd2 inh	IDH1 mut inh	T cruzi growth-1	T cruzi growth-2	T cruzi growth-3	NIH3T3 tox	NIH3T3 tox 2
C[C@@H]1CCCCO[C@H](CN(C)C(=O)Nc2ccc(C(F)(F)F)cc2)[C@H](C)CN([C@@H](C)CO)C(=O)c2cc(N(C)C)ccc2O1	-2	-32	0	85	.	.	.	.
C[C@H](CO)N1C[C@H](C)[C@@H](CN(C)Cc2ccccn2)Oc2cc(C#CCN(C)C)ccc2S1(=O)=O	1	-28	-1	?	.	.	.	.
COc1ccc2c3c(n(C)c2c1)[C@H](CO)N(C)CC31CN(S(=O)(=O)c2cccc(F)c2)C1	0	-6	.	.	.	.	.	.
C[C@@H]1CN([C@H](C)CO)C(=O)c2cc(NC(=O)Nc3ccc(C(F)(F)F)cc3)ccc2O[C@@H](C)CCCCO[C@H]1CN(C)Cc1ccc(C(F)(F)F)cc1	-2	?	1	84	.	.	.	.
C[C@H](CCC(=O)O)[C@H]1CCC2[C@@H]3CC[C@@H]4C[C@H](O)CC[C@]4(C)C3C=C[C@@]21C (stereo not given in full)	.	.	0	.	.	.	.	.
C[C@H]1CN([C@@H](C)CO)S(=O)(=O)c2ccc(C3=CCCC3)cc2O[C@H]1CN(C)Cc1ccncc1	4	-34	1	105*	102*	92	19	31*
CC(C)C(=O)Nc1ccc2c(c1)C(=O)N(C)[C@@H]1CC[C@@H](CC(=O)NCc3ccc(F)cc3)O[C@@H]1CO2	-2	4	.	96*	49	-13	17	-15
CCNC(=O)[C@@H]1[C@@H](CO)[C@@H]2Cn3c(ccc(C4=CCCCC4)c3=O)[C@H]1N2CCC(F)(F)F	-1	57	.	.	.	.	.	.
COc1ccc(NC(=O)Nc2ccc3c(c2)C(=O)N([C@@H](C)CO)C[C@@H](C)[C@@H](CN(C)Cc2ccccc2)OCCCC[C@H](C)O3)cc1	0	-23	2	103*	106*	10	7	3
C[C@H]1CN([C@@H](C)CO)C(=O)c2cc(/C=C/c3ccccc3)cnc2O[C@H]1CN(C)Cc1ccccc1F	-1	-48	0	116*	104*	95	18	41*
C[C@@H]1CCCCO[C@H](CN(C)Cc2ccc(C(F)(F)F)cc2)[C@H](C)CN([C@H](C)CO)C(=O)c2cc(NC(=O)c3ccncc3)ccc2O1	-1	-30	.	109*	106*	50	19	73*
COc1ccccc1-c1ccc2c(c1)O[C@@H](CN(C)C)[C@@H](C)CN([C@@H](C)CO)S2(=O)=O	2	-24	1	22	.	.	.	.
O=C(C[C@H]1C=C[C@H](NS(=O)(=O)c2ccc(F)cc2)[C@H](CO)O1)N1CCC(Cc2ccccc2)CC1	1	1	0	?	107*	-15	-18	16
C[C@H](CO)N1C[C@H](C)[C@H](CN(C)Cc2ccc(Oc3ccccc3)cc2)Oc2ccc(N(C)C)cc2CC1=O	0	-25	.	65	.	.	.	.
C[C@@H]1CN([C@@H](C)CO)S(=O)(=O)c2ccc(C#Cc3ccncc3)cc2O[C@@H]1CN(C)S(=O)(=O)c1ccc(F)cc1	-5	-83*	3	114*	?	51	34*	44*
Cc1ccc(S(=O)(=O)Nc2ccc3c(c2)C(=O)N([C@H](C)CO)C[C@H](C)[C@@H](CN(C)S(=O)(=O)c2ccc(F)cc2)OCCCC[C@H](C)O3)cc1	4	-73	.	.	.	.	.	.
C[C@H](CO)N1C[C@H](C)[C@@H](CN(C)S(C)(=O)=O)Oc2cc(C3=CCCC3)ccc2S1(=O)=O	2	17	.	4	.	.	.	.
Cc1noc(C)c1S(=O)(=O)Nc1ccc2c(c1)C(=O)N([C@@H](C)CO)C[C@H](C)[C@@H](CN(C)Cc1ccc(C(F)(F)F)cc1)OCCCC[C@@H](C)O2	2	-8	4	98*	?	?	18	105*
C[C@@H]1CN([C@@H](C)CO)C(=O)c2cc(NS(C)(=O)=O)ccc2O[C@@H](C)CCCCO[C@H]1CN(C)S(=O)(=O)c1cn(C)cn1	0	32	0	107*	99*	37	8	8
C[C@@H]1CN([C@H](C)CO)C(=O)c2cccc(NC(=O)C3CC3)c2O[C@H]1CN(C)Cc1ccc(C(=O)Nc2ccccc2N)cc1	2	-46	.	102*	110*	93	6	30*
C[C@H](CO)N1C[C@H](C)[C@H](CN(C)C(=O)Nc2ccc(F)cc2)Oc2ncc(C#Cc3ccccc3)cc2C1=O	-3	-67	.	110*	80	31	57*	103*
CC(C)CC#Cc1ccc2c(c1)O[C@@H](CN(C)Cc1cccnc1)[C@H](C)CN([C@@H](C)CO)S2(=O)=O	0	.	19	94	.	.	.	.
C[C@@H]1CN([C@H](C)CO)C(=O)c2cc(C#Cc3ccc(F)cc3)cnc2O[C@H]1CN(C)C(=O)Nc1ccc(F)cc1	-2	-23	0	8	.	.	.	.
CN1c2ccc(C#Cc3cccnc3)cc2[C@@H]2[C@@H](CCN2C(=O)c2cccc(F)c2)[C@@H]1CO	20	-36	.	109*	107*	45	31	31*
C[C@@H]1CCC2C(C)(C)[C@H](O)CC[C@]2(C)[C@@]12Cc1c(O)cc3c(c1O2)CNC3=O (stereo not given in full)	.	.	1	.	.	.	.	.
SMILES	GASC1 inh	Pf Dd2 inh	IDH1 mut inh	T cruzi growth-1	T cruzi growth-2	T cruzi growth-3	NIH3T3 tox	NIH3T3 tox 2
N#Cc1c(NC(=O)CCN2C(=O)c3ccccc3C2=O)sc2c1CCCC2	.	.	0	.	.	.	.	.
CCNC(=O)C[C@@H]1CC[C@@H]2[C@@H](COc3ccc(NC(=O)c4ccc5c(c4)OCO5)cc3C(=O)N2C)O1	-1	-11	.	27	.	.	.	.
C[C@@H]1CCCCO[C@@H](CN(C)S(=O)(=O)c2cccs2)[C@@H](C)CN([C@@H](C)CO)C(=O)c2cc(NC(=O)Nc3ccc(F)cc3)ccc2O1	0	-35	1	27	.	.	.	.
CNC(=O)C[C@H]1CC[C@@H]2[C@H](COc3ccc(NC(=O)Nc4cccc(C)c4)cc3C(=O)N2C)O1	0	6	.	14	.	.	.	.
C[C@@H]1CN([C@H](C)CO)S(=O)(=O)c2ccc(-c3ccncc3)cc2O[C@H]1CN(C)Cc1cncnc1	-2	9	0	107*	97*	93	14	53*
C[C@H]1CN([C@@H](C)CO)C(=O)c2cc(/C=C/c3ccccc3)cnc2O[C@H]1CN(C)Cc1ccc2c(c1)OCO2	-1	-33	0	72	.	.	.	.
Cc1cccc(-c2ccc([C@@H]3[C@@H](CO)N4CCCCN(C(=O)c5cccnc5)C[C@@H]34)cc2)c1	-1	-7	.	100*	32	-7	2	19
